# FN deposit inh: inhibitors of fibronectin matrix deposition, primary screen, AH1F cells, Alexa488-fibronectin fluorescence, plate reader; AID 743247, 2014; inhibition, % at 12.6 µM; 350,000 compounds, 0.086% hits; AH1F fibroblasts, overnight;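 active = mean inhibition across replicates of 30% or more, regardless of how many single replicates reach that level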;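 note: positive control wells lacked labelled fibronectin entirely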
#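 Schedule: 1 h cell adhesion before compound, then overnight fibronectin incubation; test system: AH1F fibroblast monolayer depositing Alexa488-labelled fibronectin into matrix; quantity: 10000 AH1F cells per well; probe or stimulus: fluorescent fibronectin at 24 nM final; signal: fluorescence, ex 485 nm, em 525 nm; evaluation: percent inhibition as loss of matrix-bound fibronectin fluorescence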
# GC-A act: GC-A stimulated cGMP production enhancers – HEK293 GC-A cells, cGMP TR-FRET, EC30 ANP, primary screen; activation, % at 10 µM; AID 1671463, 2021; 370,000 compounds, 0.14% hits; 0% at EC30 ANP, 100% saturating ANP; Atrial natriuretic peptide receptor 1 (Homo sapiens), P16066; in the data active = activation above about 40%
# NSD2 inh: NSD2 histone methyltransferase inhibitors, primary screen, biochemical, AlphaScreen, single concentration, set 2. AID 743445, 2014. NSD2 peptide methylation, 120 min. inhibition, % at 12.5 µM. 310,000 compounds, 0.54% hits; in the data active = inhibition above about 50%
# Target sequence (O96028 whole entry, looked up): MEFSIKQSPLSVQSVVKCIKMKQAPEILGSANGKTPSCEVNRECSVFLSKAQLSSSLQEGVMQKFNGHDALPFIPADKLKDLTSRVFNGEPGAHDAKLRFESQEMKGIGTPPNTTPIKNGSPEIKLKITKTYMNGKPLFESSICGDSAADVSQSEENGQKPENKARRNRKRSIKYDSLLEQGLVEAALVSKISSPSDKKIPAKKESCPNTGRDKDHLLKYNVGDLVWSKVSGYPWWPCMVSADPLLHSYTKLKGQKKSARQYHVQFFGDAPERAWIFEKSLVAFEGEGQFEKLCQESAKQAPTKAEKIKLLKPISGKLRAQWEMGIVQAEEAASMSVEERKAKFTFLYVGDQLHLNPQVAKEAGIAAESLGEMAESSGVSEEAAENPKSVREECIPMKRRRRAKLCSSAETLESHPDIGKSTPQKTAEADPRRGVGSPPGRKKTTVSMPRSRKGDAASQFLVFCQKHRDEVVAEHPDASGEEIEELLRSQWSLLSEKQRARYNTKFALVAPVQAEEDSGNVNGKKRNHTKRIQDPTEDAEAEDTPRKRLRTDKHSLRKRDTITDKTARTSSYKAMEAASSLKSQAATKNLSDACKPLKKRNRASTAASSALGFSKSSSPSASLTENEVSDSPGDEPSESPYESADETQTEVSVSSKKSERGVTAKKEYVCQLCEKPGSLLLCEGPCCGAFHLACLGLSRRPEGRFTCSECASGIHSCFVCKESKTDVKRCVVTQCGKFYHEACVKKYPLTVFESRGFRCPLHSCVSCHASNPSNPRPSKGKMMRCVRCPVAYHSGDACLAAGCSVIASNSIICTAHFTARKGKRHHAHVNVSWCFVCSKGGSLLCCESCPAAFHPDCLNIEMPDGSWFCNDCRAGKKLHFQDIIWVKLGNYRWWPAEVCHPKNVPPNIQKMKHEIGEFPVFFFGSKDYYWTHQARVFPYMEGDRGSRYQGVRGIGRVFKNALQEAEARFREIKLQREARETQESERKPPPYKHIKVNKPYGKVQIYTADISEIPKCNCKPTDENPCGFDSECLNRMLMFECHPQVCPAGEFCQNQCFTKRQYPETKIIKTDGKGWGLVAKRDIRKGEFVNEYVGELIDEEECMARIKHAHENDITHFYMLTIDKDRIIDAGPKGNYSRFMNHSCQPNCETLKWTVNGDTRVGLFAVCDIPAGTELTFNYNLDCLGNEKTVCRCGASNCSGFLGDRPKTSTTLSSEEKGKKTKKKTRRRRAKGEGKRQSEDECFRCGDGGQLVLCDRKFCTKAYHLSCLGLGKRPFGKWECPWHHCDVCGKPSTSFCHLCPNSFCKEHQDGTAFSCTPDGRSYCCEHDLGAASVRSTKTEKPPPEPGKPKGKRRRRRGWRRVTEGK
# Casp6 inh: human caspase-6 inhibitors, primary screen, biochemical, VEID-R110 fluorescence, single point, set 2 | P55212 | purified caspase-6, Z-VEID-R110 cleavage fluorescence | inhibition, % at 12.5 µM | 350,000 compounds, 0.53% hits | AID 686996, 2013;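 active = mean inhibition across replicates at least about 35%, with every replicate also reaching that limit, limit read from the data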;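 note: 0% = median of neutral control wells and 100% = no fluorescence left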
# CaV13 ICDI inh: Disruptors of the CACNA1D IQ motif to Ca2+-dependent inactivation inhibitor domain association, primary screening, Förster resonance energy transfer in intact living …. inhibition, % at 12.3 µM. HEK cells, CFP/YFP FRET ICDI-IQ, plate reader, 10 min; percent FRET-ratio fall versus neutral wells. 340,000 compounds, 0.098% hits. AID 743397;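 active = mean replicate inhibition of at least 30% and at least 1% of replicates passing that level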;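 note: 0% = median of the neutral control wells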
# GC-B act: human GC-B receptor activators, primary screen, HEK293 GC-B cells, cGMP TR-FRET, EC30 CNP. Atrial natriuretic peptide receptor 2 (Homo sapiens), P20594. 0% at EC30 CNP, 100% saturating CNP. activation, % at 10 µM. 370,000 compounds, 0.11% hits. AID 1920062, 2024;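 active = activation at 10 µM reaching about 35% in either raw or pattern-adjusted values, limit read from the data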
# The depositor's hits bear a star; · = no result shown; + = active, no number. An excerpt weighted towards active compounds, which were near 0.99% of everything screened.
SMILES,FN deposit inh,GC-A act,NSD2 inh,Casp6 inh,CaV13 ICDI inh,GC-B act
C[C@H]1CCCCO[C@H](CN(C)C(=O)c2ccccc2)[C@@H](C)CN([C@@H](C)CO)C(=O)c2cc(NC(=O)Cc3ccccc3)ccc2O1,·,·,·,-4,·,·
Cc1cccc(-n2c(SCC(=O)O)nc3sc4c(c3c2=O)CCCC4)c1,-4,-1,-2,5,0,45*
C[C@H]1CN([C@@H](C)CO)C(=O)Cc2cc(N(C)C)ccc2O[C@@H]1CN(C)Cc1ccncc1,2,·,·,0,·,·
Cc1ccc2c(c1)c1c(n2CC(O)CNC2CCCCC2)CCCC1 (stereo unspecified),-2,-18,·,49*,-3,-13
COc1ccc(Oc2c(OC)cc(NCc3ccc(CN)cc3)c3ncccc23)cc1,·,-8,76*,21,-6,5
C/C(=N\Nc1ccc(C(=O)O)cc1)c1ccc(Br)cc1,-5,1,10,43*,-6,-2
O=[N+]([O-])c1cc(-c2ccc(C(=S)N3CCOCC3)o2)ccc1Cl,-10,6,26,11,-50,2
O=C(CCSc1ccccn1)c1ccccc1,0,52*,-2,3,0,4
O=C(C[C@H]1CC[C@H]2[C@@H](COC[C@@H](O)CN2S(=O)(=O)c2ccc(F)cc2)O1)NCCN1CCCCC1,0,·,·,0,·,·
COc1ccc2c3c(n(C)c2c1)[C@@H](CO)N(C(=O)CC1CC1)CC31CN(Cc2nccs2)C1,·,·,·,-1,·,·
COc1cccc(/C=N/NC(=S)NCCc2ccccc2)c1,17,7,-1,35*,-21,13
C[C@@H]1CN([C@H](C)CO)C(=O)c2cc(-c3ccc(C#N)cc3)cnc2O[C@@H]1CN(C)C(=O)c1ccccc1,2,·,·,-2,·,·
Cc1ccc(NC2=C/C(=N/S(=O)(=O)c3cccs3)c3ccccc3C2=O)cc1C,-8,-1,0,0,-10,0
Cc1ccc(C(=O)OCn2ncc(Cl)c(Cl)c2=O)cc1,17*,23,1,·,-4,2
Cc1ccccc1CS(=O)(=O)c1ncc(Cl)c(C(=O)Nc2ccc(F)cc2)n1,39*,42*,-1,9,-16,10
COc1ccc(CN(C)C[C@H]2OCCCC[C@H](C)Oc3ccc(NS(=O)(=O)c4ccc(OC)cc4)cc3C(=O)N([C@@H](C)CO)C[C@@H]2C)cc1,2,·,·,·,·,·
Cc1ccc(-c2cnc3c(c2)C(=O)N([C@H](C)CO)C[C@@H](C)[C@@H](CN(C)C(=O)c2cccnc2)O3)cc1,·,·,·,1,·,·
O=c1/c(=C/c2ccccn2)sc2n1CN(c1ccccc1)CN=2,-2,-4,-3,·,-4,-1
Oc1c(CN2CCCCC2)ccc2cccnc12,-2,-2,·,69*,-9,3
O=C(Nc1nnc(Cc2c[nH]c3ccccc23)s1)c1ccc(Cl)cc1Cl,-1,-1,3,58*,-16,6
C[C@@H]1CN([C@H](C)CO)C(=O)c2cc(C3=CCCC3)cnc2O[C@@H]1CN(C)C,-12,·,·,-3,·,·
Cc1cc(C)cc(NC(=O)Cc2ccc(S(=O)(=O)N3CCCC3)s2)c1,-2,3,0,51*,-6,1
CCC(=O)N(C)C[C@H]1Oc2cc(-c3cccc(OC)c3)ccc2S(=O)(=O)N([C@H](C)CO)C[C@@H]1C,-2,·,·,0,·,·
CC(C)CCn1cnc2c(c1=O)c1nc3ccccc3nc1n2Cc1ccc2c(c1)OCO2,·,39,-3,-1,-9,50*
CC(C)NC(=O)Nc1cccc2c1O[C@@H](CN(C)CC1CCCCC1)[C@H](C)CN([C@@H](C)CO)C2=O,·,·,·,1,·,·
SMILES,FN deposit inh,GC-A act,NSD2 inh,Casp6 inh,CaV13 ICDI inh,GC-B act
COC(=O)CC1OCC=C2CN3CCC45C6=CC(=O)C(=O)C([N+](=O)[O-])=C6NC4C1C2CC35 (stereo unspecified),14,3,·,69*,-4,8
COc1ccc(C(=O)c2sc3nc(-c4ccc(OC)cc4)ccc3c2N)cc1,·,10,10,-1,134*,-6
C[C@@H]1CN([C@@H](C)CO)C(=O)c2cc(C#Cc3ccccc3F)cnc2O[C@@H]1CN(C)S(=O)(=O)c1ccccc1F,-17,·,·,2,·,·
O=C1NC2c3c(Cl)sc(Cl)c3C(=O)C2O1 (stereo unspecified),-5,3,44,69*,-5,3
COc1ccc(Cl)cc1NC(=O)CSc1sc2c(O)cc(=O)[nH]c2c1C#N,-5,-2,·,28,-2,-3
NC(=O)c1sc2nc3c(c(-c4ccco4)c2c1N)CCCC3,8,0,5,9,-7,-2
N#Cc1ccc(/C=N/NC(=S)Nc2ccc(S(=O)(=O)N3CCOCC3)cc2)cc1,5,-5,-1,-3,-6,-3
CC1CCN(C(=O)C2CCN(S(=O)(=O)c3cccs3)CC2)CC1,2,-3,-4,1,-3,-1
COc1ccc(F)cc1C1=CC(=O)C[C@H](c2ccc3c(c2)OCO3)C1,-4,10,·,52*,-5,9
CCC(Cc1ccccc1)NC(=O)/C=C/c1ccco1 (stereo unspecified),0,-1,3,12,-3,5
COc1ccc(Cl)c2c1[nH]c1nc(SCc3cccnc3)nnc12,-3,32,-1,-1,·,43*
C[C@@H]1CCCCO[C@@H](CN(C)Cc2ccc(C(F)(F)F)cc2)[C@H](C)CN([C@@H](C)CO)C(=O)c2cc(NS(=O)(=O)c3ccc(F)cc3)ccc2O1,-7,·,·,1,·,·
Cc1c(NC(=O)C2C3C=CC(C3)C2C(=O)O)c(=O)n(-c2ccccc2)n1C (stereo unspecified),·,-5,3,36*,-9,-3
COc1cc(/C=C(/C#N)C(=O)Nc2ccccc2)ccc1OCc1ccc(C(=O)O)cc1,-4,4,1,37*,0,0
CCS(=O)(=O)c1ncc(Cl)c(C(=O)Nc2ccc(S(=O)(=O)N(C)c3ccccc3)cc2)n1,67*,62*,-2,-1,-2,41*
N#CCCN1CCN(C(=S)c2ccc(-c3cccc(Cl)c3)o2)CC1,·,21,3,·,·,73*
Cc1noc(C)c1S(=O)(=O)Nc1ccc2c(c1)CC(=O)N([C@@H](C)CO)C[C@@H](C)[C@H](CN(C)S(=O)(=O)c1ccc(Cl)cc1)O2,-4,·,·,-1,·,·
CC(NC(=O)C1C2C=CC(C2)C1C(=O)O)c1ccccc1 (stereo unspecified),·,2,-4,·,-9,3
